The source of these data is ChEMBL document CHEMBL1123761, “Inhibition of the mammalian beta-lactamase renal dipeptidase (dehydropeptidase-I) by (Z)-2-(acylamino)-3-substituted-propenoic acids” (J Med Chem, 1987).

Non-standard residues stand in square brackets, D forms with d. Residues, ends and D or L forms follow the SMILES beside them. *: point of attachment. Isovaleryl = CC(C)CC(=O)*; Dhb = C/C=C(\N)C(=O)O; Butyryl = CCCC(=O)*

The Ki is a dissociation constant, usually derived from enzyme kinetics or from competition with a known ligand. Lower therefore signals a stronger hold on the target. The inhibition is the relative decrease from the control value, in per cent. High values mean strong suppression, low ones little suppression.

The first test addresses T1, Dipeptidase 1 (Sus scrofa, UniProt P22412).
T1 sequence (P22412 whole entry): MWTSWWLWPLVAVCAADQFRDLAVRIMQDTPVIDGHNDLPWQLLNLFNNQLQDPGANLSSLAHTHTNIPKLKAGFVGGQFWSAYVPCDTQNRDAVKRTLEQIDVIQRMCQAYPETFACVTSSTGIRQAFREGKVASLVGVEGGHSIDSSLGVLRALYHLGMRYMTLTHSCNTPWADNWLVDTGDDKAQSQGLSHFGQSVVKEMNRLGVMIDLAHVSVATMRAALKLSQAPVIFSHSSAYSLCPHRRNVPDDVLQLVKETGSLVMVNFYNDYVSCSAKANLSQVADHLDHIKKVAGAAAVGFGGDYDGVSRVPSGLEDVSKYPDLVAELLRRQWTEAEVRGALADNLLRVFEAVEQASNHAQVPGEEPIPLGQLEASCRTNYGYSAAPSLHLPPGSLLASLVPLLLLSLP
As to the kind of experiment: Inhibitory activity against beta-lactamase renal dipeptidase.
`CC(=O)NCCCCC/C=C(\NC(=O)C1CC1(C)C)C(=O)O` (stereo not given) showed a Ki of 230 nM.

`C/C=C(\NC(=O)CC(C)CCCC(C)(C)O)C(=O)O` (stereo not given) showed a Ki of 67000 nM.

Regarding `CC1(C)CC1C(=O)N/C(=C\CCCCBr)C(=O)O` (stereo not given), affinity was put at a Ki of 150 nM.

Take `C/C=C(\NC(=O)C1CC1(Cl)Cl)C(=O)O` (stereo not given): affinity was put at a Ki of 80 nM.

As to `CC1(C)CC1C(=O)N/C(=C\CCCCCCC[N+](C)(C)Cc1ccccc1)C(=O)[O-]` (stereo not given), the affinity corresponds to a Ki of 450 nM.

Regarding `CN(C)CCCCCCC/C=C(\NC(=O)C1CC1(C)C)C(=O)O` (stereo not given), the affinity, expressed as Ki, was 520 nM.

`C/C=C(\NC(=O)C1(C)CC1(Cl)Cl)C(=O)O` (stereo not given) showed a Ki of 164000 nM.

`COC(=O)CSCCCCC/C=C(\NC(=O)C1CC1(C)C)C(=O)O` (stereo not given) registered a Ki of 200 nM.

Compound `C/C=C(\NC(=O)CCCCCCCCCC)C(=O)O` displayed a Ki of 19000 nM.

`CCN(CC)CCCCC/C=C(\NC(=O)C1CC1(C)C)C(=O)O` (stereo not given) gave a Ki of 860 nM.

`C=CCC/C=C(\NC(=O)C1CC1(C)C)C(=O)O` (stereo not given): the affinity, expressed as Ki, was 230 nM.

For `C/C=C(\NC(=O)CCC(C)C)C(=O)O`, the Ki came to 14000 nM.

`C/C=C(\NC(=O)C=C(C)C)C(=O)O` came in with a Ki of 28000 nM.

For the compound `CC1(C)C[C@@H]1C(=O)N/C(=C\CCCCSC[C@H](N)C(=O)O)C(=O)O` (stereo in doubt; 176) [CILASTATIN], the Ki was determined as 110 nM.

The compound `C/C=C(\NC(=O)CCCNC(=O)CC(C)C)C(=O)O` yielded a Ki of 52000 nM.

As for `CC1(C)CC1C(=O)N/C(=C\CCCCCCBr)C(=O)O` (stereo not given), affinity was put at a Ki of 160 nM.

In turn, `CC1(C)CC1C(=O)N/C(=C\CCCSCC(N)C(=O)O)C(=O)O` (stereo not given) returned a Ki of 270 nM.

With `C/C=C(\NC(=O)CCCc1cccs1)C(=O)O`, the Ki was 10000 nM.

In the case of `C/C=C(\NC(=O)CCCCCNC(=O)CC)C(=O)O`, the Ki was determined as 41000 nM.

Take `C/C=C(\NC(=O)CCCNC(C)=O)C(=O)O`: the affinity corresponds to a Ki of 102000 nM.

With `C/C=C(\NC(=O)CCCCCCCCCCC)C(=O)O`, the Ki came out at 35000 nM.

On to `C/C=C(\NC(=O)C1CC1(Br)Br)C(=O)O` (stereo not given), for which affinity was put at a Ki of 30 nM.

In the case of `C/C=C(\NC(=O)CCCCC#N)C(=O)O`, the Ki was 25000 nM.

`CC1(C)C[C@@H]1C(=O)N/C(=C\CCCCCNC(C)(C)P(=O)(O)O)C(=O)O` registered a Ki of 180 nM.

In the case of `C/C=C(\NC(=O)CCCC(=O)OCC)C(=O)O`, the affinity corresponds to a Ki of 39000 nM.

The compound `C/C=C(\NC(=O)c1cccc(Cl)c1)C(=O)O` showed a Ki of 22000 nM.

Regarding `CC1(C)CC1C(=O)N/C(=C\CCCCCNC(N)=O)C(=O)O` (stereo not given), affinity was put at a Ki of 300 nM.

`C/C=C(\NC(=O)CCCCC(=O)N/C(=C\C)C(=O)O)C(=O)O`: the Ki stood at 10000 nM.

`CC1(C)CC1C(=O)N/C(=C\CCCCC#N)C(=O)O` (stereo not given) registered a Ki of 210 nM.

The compound `C/C=C(\NC(=O)C1CC(C)(C)C1)C(=O)O` showed a Ki of 11200 nM.

With `C/C=C(\NC(=O)C1CC1(F)F)C(=O)O` (stereo not given), the affinity, expressed as Ki, was 2100 nM.

`CC1(C)CC1C(=O)N/C(=C\CCCBr)C(=O)O` (stereo not given) registered a Ki of 380 nM.

Turning to `CC(NCCCCC/C=C(\NC(=O)[C@H]1CC1(C)C)C(=O)O)P(=O)(O)O` (stereo not given in full), the affinity, expressed as Ki, was 160 nM.

On to `C/C=C(\NC(=O)CC1CCCC1)C(=O)O`, for which the Ki came to 9800 nM.

In the case of `CCCCC/C=C(\NC(=O)C1CC1(Cl)Cl)C(=O)O` (stereo not given), the affinity corresponds to a Ki of 60 nM.

In turn, `CC1(C)CC1C(=O)N/C(=C\CCCCS(=O)(=O)O)C(=O)O` (stereo not given) came in with a Ki of 87 nM.

In turn, `C/C=C(\NC(=O)CSCC)C(=O)O` registered a Ki of 31000 nM.

The compound `CC1(C)CC1C(=O)N/C(=C\CCCCCO)C(=O)O` (stereo not given) yielded a Ki of 230 nM.

`CC1(C)CC1C(=O)N/C(=C\CCCCCNC=N)C(=O)O` (stereo not given) came in with a Ki of 780 nM.

The compound `CC(NCCCCC/C=C(\NC(=O)C1CC1(C)C)C(=O)O)P(=O)(O)O` (stereo not given) registered a Ki of 280 nM.

In turn, `C/C=C(\NC(=O)C1CC12CC2)C(=O)O` (stereo not given) had a Ki of 1600 nM.

As for `CC1(C)CC1C(=O)N/C(=C\CCCCCCCN)C(=O)O` (stereo not given), the affinity, expressed as Ki, was 810 nM.

A further test addresses T2, Dipeptidase 1 (Sus scrofa) (UniProt P22412).
T2 sequence (whole entry): T1 sequence (P22412 whole entry)
As to the kind of experiment: Inhibitory activity against beta-lactamase renal dipeptidase at a concentration of 100 uM. The method, boiled down: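 Inhibitor was incubated with solubilized renal dipeptidase (50–75% ammonium sulfate fraction, 5 µg) in 50 mM MOPS pH 7.1 for 5 min at 37 °C. Glycyldehydrophenylalanine was then added to 50 µM. Rate was followed as the absorbance decrease at 275 nm over 10 min and compared with the uninhibited rate.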
For the compound `C/C=C(\NC(=O)CCC1CCCO1)C(=O)O` (stereo not given), the inhibition came out at 51%.

In turn, `C/C=C(\NC(=O)C(CCC)CCC)C(=O)O` came in with an inhibition of 13%.

`O=C(O)/C(=C/Cl)NC(=O)c1ccccc1` registered an inhibition of 36%.

With `C/C=C(\NC(=O)c1ccco1)C(=O)O`, the inhibition was 57%.

Compound `C/C=C(\NC(=O)COc1ccccc1)C(=O)O` displayed an inhibition of 3%.

Regarding `C/C=C(\NC(=O)c1ccc2ccccc2c1)C(=O)O`, the inhibition is 3%.

In the case of `C/C=C(\NC(=O)CCCCCCCCCCCCC)C(=O)O`, the inhibition came out at 45%.

Consider `C/C=C(\NC(=O)CCc1ccccc1)C(=O)O`, for which the inhibition worked out at 30%.

For the compound `CC(C)=C(NC(=O)c1ccccc1)C(=O)O`, the inhibition worked out at 4%.

In the case of `C/C=C(\NC(=O)CCCC(=O)N(C)C)C(=O)O`, the inhibition worked out at 46%.

As for `C/C=C(\NC(=O)CCCCC(C)C)C(=O)O`, the inhibition turned out to be 57%.

`C/C=C(\NC(=O)CC)C(=O)O` gave an inhibition of 43%.

As for `C/C=C(\NC(=O)CCl)C(=O)O`, the inhibition was found to be 52%.

Regarding `C/C=C(\NC(=O)CNC(=O)CC(C)C)C(=O)O` (Isovaleryl-Gly-[Dhb]-OH), the inhibition came to 5%.

`O=C(CO)N/C(=C\c1ccccc1)C(=O)O` returned an inhibition of 4%.

In turn, `C/C=C(\NC(=O)CCCCC)C(=O)O` returned an inhibition of 54%.

Turning to `C/C=C(\NC(=O)c1ccc(C)cc1)C(=O)O`, the inhibition came to 2.5%.

In turn, `C/C=C(\NC(=O)CCC1CCCC1)C(=O)O` gave an inhibition of 56%.

With `C/C=C(\NC(=O)CC1=CCCCC1)C(=O)O`, the inhibition is 50%.

`CO/C=C(\NC(=O)c1ccccc1)C(=O)O` yielded an inhibition of 23%.

`C/C=C(\NC(=O)C1C(C=C(C)C)C1(C)C)C(=O)O` (stereo not given) came in with an inhibition of 15%.

`C/C=C(\NC(=O)C1C(C)(C)C1(C)C)C(=O)O` came in with an inhibition of 10%.

For `C/C=C(\NC(=O)C1C(C(C)(C)C)C1(C)C)C(=O)O` (stereo not given), the inhibition is 44%.

`C/C=C(\NC(=O)C(C)C)C(=O)O` showed an inhibition of 31%.

As for `C/C=C(\NC(=O)/C=C/c1ccccc1)C(=O)O`, the inhibition stood at 0%.

`C=CCCC(=O)N/C(=C\C)C(=O)O` yielded an inhibition of 57%.

In turn, `C/C=C(\NC(=O)/C=C/C=C/C)C(=O)O` returned an inhibition of 0%.

For the compound `C/C=C(\NC(C)=O)C(=O)O`, the inhibition stood at 12%.

`CC(C)=C(NC(=O)C1CC1(C)C)C(=O)O` (stereo not given) gave an inhibition of 57%.

For the compound `C=C(NC(=O)c1ccccc1)C(=O)O`, the inhibition was found to be 9%.

With `C[C@H](N)C(=O)N/C(=C\Cl)C(=O)O`, the inhibition amounted to 6%.

The compound `C/C=C(\NC(=O)CCCCCC)C(=O)O` returned an inhibition of 49%.

`C/C=C(\NC(=O)c1ccc(Cl)cc1)C(=O)O` displayed an inhibition of 7%.

As to `C/C=C(\NC(=O)C12CC3CC(CC(C3)C1)C2)C(=O)O`, the inhibition was 3%.

Consider `C/C=C(\NC(=O)C(C)(C)C)C(=O)O`, for which the inhibition was 0%.

On to `C/C=C(\NC(=O)C1(C)CCCCC1)C(=O)O`, for which the inhibition worked out at 11%.

`C/C=C(\NC(=O)Cc1ccccc1)C(=O)O`: the inhibition was determined as 21%.

For the compound `C/C=C(\NC(=O)CCCCCCCCCCCCCCCCC)C(=O)O`, the inhibition amounted to 12%.

The compound `C/C=C(\NC(=O)C(CC)CCCC)C(=O)O` (stereo not given) registered an inhibition of 33%.

`C/C=C(\NC(=O)CCC1CCCCC1)C(=O)O` came in with an inhibition of 54%.

`C/C=C(\NC(=O)CC1CC2CCC1C2)C(=O)O` (stereo not given) gave an inhibition of 54%.

`C/C=C(\NC(=O)C1(C)CC1)C(=O)O` came in with an inhibition of 16%.

Take `C/C=C(\NC(=O)CC12CC3CC(CC(C3)C1)C2)C(=O)O`: the inhibition is 33%.

Take `C/C=C(\NC(=O)CCCCCCCCC)C(=O)O`: the inhibition is 58%.

The compound `C/C=C(\NC(=O)CNC(=O)CCC)C(=O)O` (Butyryl-Gly-[Dhb]-OH) returned an inhibition of 5%.

`C/C=C(\NC(=O)c1c(Cl)cccc1Cl)C(=O)O`: the inhibition was determined as 0%.

As for `C/C=C(\NC(=O)c1ccc(OC)cc1)C(=O)O`, the inhibition came out at 0%.

Regarding `C/C=C(\NC(=O)CN)C(=O)O` (H-Gly-[Dhb]-OH), the inhibition was 6%.
